Experimental data published in ChEMBL document CHEMBL4706580, “4-Amino-1,2,4-triazole-3-thione-derived Schiff bases as metallo-β-lactamase inhibitors” (Eur J Med Chem, 2020).
The source made the active and inactive calls. The calls are words filed in the database; no cut-off is given here.

What was measured:
[1] = Inhibition of beta-lactamase IMP-1 (unknown origin) expressed in Escherichia coli BL21(DE3) using imipenem as substrate by measuring substrate hydrolysis by spectrophotometric analysis
Procedure, shortened: (§1)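 Purified enzyme (overproduced in E. coli BL21(DE3), pET-9a; ion-exchange and gel filtration), 1-70 nM final. Reporter substrate 150 μM imipenem, read at 300 nm, 30 °C, 50 mM HEPES pH 7.5. Single-point screen at 100 or 200 μM; Ki from v0/vi vs [I] (0.5–1,000 μM final) assuming competitive inhibition, or Dixon plot. Triplicate.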

[2] = Inhibition of beta-lactamase VIM2 (unknown origin) expressed in Escherichia coli BL21(DE3) using imipenem as substrate by measuring substrate hydrolysis by spectrophotometric analysis; procedure, shortened: as §1
[3] = Inhibition of beta-lactamase L1 (unknown origin) expressed in Escherichia coli BL21(DE3) using nitrocefin as substrate by measuring substrate hydrolysis at 200 uM preincubated for 30 mins by spectrophotometric analysis
[4] = Inhibition of beta-lactamase NDM1 (unknown origin) expressed in Escherichia coli BL21(DE3) using cefotaxime/nitrocefin as substrate by measuring substrate hydrolysis by spectrophotometric analysis
Procedure, shortened: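 His-tagged enzyme from E. coli BL21(DE3) pET-15b, affinity-purified, 1-70 nM final. Reporter substrate 120 μM cefotaxime (260 nm) or 100 μM nitrocefin (482 nm), 30 °C, 50 mM HEPES pH 7.5. Inhibitor 0.5–1,000 μM final; competitive Ki from v0/vi vs [I] slope or Dixon plot. Triplicate.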

[5] = Inhibition of beta-lactamase L1 (unknown origin) expressed in Escherichia coli BL21(DE3) using nitrocefin as substrate by measuring substrate hydrolysis at 100 uM preincubated for 30 mins by spectrophotometric analysis
Procedure, shortened: (§2)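 Enzyme 0.2–0.8 nM in 25 mM HEPES pH 7.5 with 50 μM ZnCl2 final, pre-incubated 30 min at 21 °C with inhibitor (100 μM screen). Nitrocefin 100 μM final, read at 482 nm, 30 °C. Residual activity vs three uninhibited samples; Ki (1–100 μM inhibitor) from Hanes linearization, competitive model. Triplicate.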

[6] = Inhibition of beta-lactamase VIM4 (unknown origin) expressed in Escherichia coli BL21(DE3) using imipenem as substrate by measuring substrate hydrolysis by spectrophotometric analysis; procedure, shortened: as §1
[7] = Inhibition of beta-lactamase VIM-2 (unknown origin) expressed in Escherichia coli LZ2310 assessed as potentiation of cefoxitin antibacterial activity by measuring cefoxitin induced diameter of inhibition zone at 80 uM incubated for 18 hrs by disk diffusion method (reference value: 14 mm)
Procedure, shortened: (§3)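 Efflux-deficient E. coli LZ2310 (NorE, MdfA, AcrA knocked out) carrying pLB-II with the cloned MBL gene. Mueller-Hinton, CLSI disk diffusion; antibiotic disks (30 µg cefoxitin for VIM-2, 10 µg ampicillin for VIM-4, 30 µg ceftazidime for NDM-1/IMP-1) loaded with inhibitor in DMSO (≤15 µL). Zone diameter after 18 h, 35 ± 1 °C; DMSO and 220 µg EDTA controls. Triplicate.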

[8] = Inhibition of beta-lactamase NDM-1 (unknown origin) expressed in Escherichia coli LZ2310 assessed as potentiation of ceftazidime antibacterial activity by measuring ceftazidime induced diameter of inhibition zone at 80 uM incubated for 18 hrs by disk diffusion method (reference value: 15 mm); procedure, shortened: as §3
[9] = Inhibition of beta-lactamase IMP-1 (unknown origin) expressed in Escherichia coli LZ2310 assessed as potentiation of ceftazidime antibacterial activity by measuring ceftazidime induced diameter of inhibition zone at 320 uM incubated for 18 hrs by disk diffusion method (reference value: 9 mm); procedure, shortened: as §3
[10] = Inhibition of beta-lactamase L1 (unknown origin) expressed in Escherichia coli BL21(DE3) using nitrocefin as substrate by measuring substrate hydrolysis preincubated for 30 mins by spectrophotometric analysis; procedure, shortened: as §2
[11] = Binding affinity to beta-lactamase VIM-2 expressed in Escherichia coli BL21(DE3) assessed as dissociation constant at 25 degC by isothermal titration calorimetry
Procedure, shortened: (§4)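 VIM-2 (19 μM) in 10 mM HEPES-NaOH, 0.15 M NaCl, 50 μM ZnSO4, pH 7.5, DMSO matched to ligand (1-2% final). One 0.5 μl then 19 × 2 μl injections of compound (200-400 μM), 150 s apart, 25 °C. Buffer dilution heats subtracted; nonlinear least-squares fit for n, Ka, ΔH; compound concentration adjusted in fitting so n ≈ 1.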

[12] = Inhibition of beta-lactamase VIM-2 (unknown origin) expressed in Escherichia coli LZ2310 assessed as potentiation of cefoxitin antibacterial activity by measuring cefoxitin induced diameter of inhibition zone at 320 uM incubated for 18 hrs by disk diffusion method (reference value: 14 mm); procedure, shortened: as §3
[13] = Binding affinity to beta-lactamase VIM-2 expressed in Escherichia coli BL21(DE3) assessed as change in entropy at 25 degC by isothermal titration calorimetry; procedure, shortened: as §4
[14] = Binding affinity to beta-lactamase VIM-2 expressed in Escherichia coli BL21(DE3) assessed as Gibbs free energy at 25 degC by isothermal titration calorimetry; procedure, shortened: as §4
[15] = Binding affinity to beta-lactamase VIM-2 expressed in Escherichia coli BL21(DE3) assessed as change in enthalpy at 25 degC by isothermal titration calorimetry; procedure, shortened: as §4
[16] = Inhibition of beta-lactamase VIM-2 (unknown origin) expressed in Escherichia coli XL-1 assessed as potentiation of cefoxitin antibacterial activity by measuring cefoxitin induced diameter of inhibition zone at 320 uM incubated for 18 hrs by disk diffusion method (reference value: 8 mm)
Procedure, shortened: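 Wild-type efflux E. coli XL-1 Blue transformed with pLB-II-VIM-2. Mueller-Hinton disk diffusion per CLSI, 30 µg cefoxitin disks loaded with inhibitor dissolved in DMSO (≤15 µL). Growth-inhibition zone measured after 18 h at 35 ± 1 °C; DMSO negative and 220 µg EDTA positive controls. Triplicate.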

[17] = Inhibition of beta-lactamase CphA (unknown origin) expressed in Escherichia coli BL21(DE3) using imipenem as substrate by measuring substrate hydrolysis by spectrophotometric analysis
Procedure, shortened: (§5)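 Enzyme 0.2–0.8 nM in 15 mM cacodylate pH 6.5, no added zinc, pre-incubated 30 min at 21 °C with inhibitor (100 μM screen). Imipenem substrate added from 10 mM stock; hydrolysis at 300 nm, 30 °C. Residual activity vs three uninhibited samples; Ki (1–100 μM inhibitor) by Hanes linearization, competitive model. Triplicate.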

[18] = Binding affinity to beta-lactamase VIM-2 expressed in Escherichia coli BL21(DE3) assessed as association constant at 25 degC by isothermal titration calorimetry; procedure, shortened: as §4
[19] = Inhibition of beta-lactamase NDM-1 (unknown origin) expressed in Escherichia coli LZ2310 assessed as potentiation of ceftazidime antibacterial activity by measuring ceftazidime induced diameter of inhibition zone at 40 uM incubated for 18 hrs by disk diffusion method (reference value: 15 mm); procedure, shortened: as §3
[20] = Inhibition of beta-lactamase IMP-1 (unknown origin) expressed in Escherichia coli LZ2310 assessed as potentiation of ceftazidime antibacterial activity by measuring ceftazidime induced diameter of inhibition zone at 40 uM incubated for 18 hrs by disk diffusion method (reference value: 9 mm); procedure, shortened: as §3
[21] = target: Hydroxyacylglutathione hydrolase (Homo sapiens); test: Inhibition of human Glyoxalase II expressed in Escherichia coli BL21 (DE3)
[22] = Inhibition of beta-lactamase CphA (unknown origin) expressed in Escherichia coli BL21(DE3) using imipenem as substrate by measuring substrate hydrolysis at 200 uM by spectrophotometric analysis
[23] = Inhibition of beta-lactamase VIM-2 (unknown origin) expressed in Escherichia coli LZ2310 assessed as potentiation of cefoxitin antibacterial activity by measuring cefoxitin induced diameter of inhibition zone at 40 uM incubated for 18 hrs by disk diffusion method (reference value: 14 mm); procedure, shortened: as §3
[24] = Inhibition of beta-lactamase CphA (unknown origin) expressed in Escherichia coli BL21(DE3) using imipenem as substrate by measuring substrate hydrolysis at 100 uM by spectrophotometric analysis; procedure, shortened: as §5
[25] = Inhibition of beta-lactamase IMP-1 (unknown origin) expressed in Escherichia coli BL21(DE3) using imipenem as substrate by measuring substrate hydrolysis at 100 uM by spectrophotometric analysis; procedure, shortened: as §1
[26] = Inhibition of beta-lactamase IMP-1 (unknown origin) expressed in Escherichia coli BL21(DE3) using imipenem as substrate by measuring substrate hydrolysis at 200 uM by spectrophotometric analysis; procedure, shortened: as §1

-TdeltaS [13] | deltaG [14] | deltaH [15] | Ka [18] | IC50 [21] | inhibition zone (IZ) [23] | Structure (SMILES) | Ki [1] | Ki [2] | Ki [4] | Ki [6] | Ki [10] | Kd [11] | Ki [17] | further results
– | – | – | – | – | – | Oc1ccc(/C=N/n2c(-c3ccccc3-c3ccccc3)n[nH]c2=S)c(O)c1 | 12 µM | 4.5 µM | 6.4 µM | 9 µM | – | – | – | inhibition [3]: inactive; inhibition [5]: inactive; inhibition zone (IZ) [7]: 14 mm; inhibition zone (IZ) [8]: 15 mm
2.6 kcal/mol | -9.8 kcal/mol | -7.2 kcal/mol | 1.5 10^7/M | – | – | O=C(O)c1ccccc1/C=N/n1c(-c2cccc(-c3ccccc3)c2)n[nH]c1=S | 17.7 µM | 0.2 µM | 4.2 µM | 0.04 µM | 0.6 µM | 0.068 µM | 4 µM | inhibition zone (IZ) [9]: 9 mm; inhibition zone (IZ) [12]: 15 mm; inhibition zone (IZ) [16]: 9 mm
5.1 kcal/mol | -8.4 kcal/mol | -3.3 kcal/mol | 1.4 10^6/M | 13.2 µM | 15 mm | O=C(O)c1ccccc1/C=N/n1c(-c2ccc3ccccc3c2)n[nH]c1=S | 10.6 µM | 0.7 µM | 2.3 µM | 0.4 µM | 4.62 µM | 0.713 µM | – | inhibition zone (IZ) [19]: 15 mm; inhibition zone (IZ) [20]: 9 mm; inhibition [22]: inactive; inhibition [24]: inactive
4.9 kcal/mol | -8.5 kcal/mol | -3.6 kcal/mol | 1.9 10^6/M | 25.5 µM | 20 mm | O=C(O)c1ccccc1/C=N/n1c(-c2ccccc2)n[nH]c1=S | – | 2.7 µM | 38 µM | 1.4 µM | 5 µM | 0.519 µM | 58 µM | inhibition [25]: inactive; inhibition [26]: inactive
